# According to ChEMBL document CHEMBL1125183, “3-Hydroxy-3-methylglutaryl-coenzyme a reductase inhibitors. 7. Modification of the hexahydronaphthalene moiety of simvastatin: 5-oxygenated and 5-oxa derivatives” (J Med Chem, 1991):
# Tests used:
# [1] = molecular target: T1, 3-hydroxy-3-methylglutaryl-coenzyme A reductase (Rattus norvegicus, UniProt P51639); assay: In vitro ability to inhibit solubilized, partially purified, rat liver HMG-CoA reductase
# T1 sequence (P51639 whole entry): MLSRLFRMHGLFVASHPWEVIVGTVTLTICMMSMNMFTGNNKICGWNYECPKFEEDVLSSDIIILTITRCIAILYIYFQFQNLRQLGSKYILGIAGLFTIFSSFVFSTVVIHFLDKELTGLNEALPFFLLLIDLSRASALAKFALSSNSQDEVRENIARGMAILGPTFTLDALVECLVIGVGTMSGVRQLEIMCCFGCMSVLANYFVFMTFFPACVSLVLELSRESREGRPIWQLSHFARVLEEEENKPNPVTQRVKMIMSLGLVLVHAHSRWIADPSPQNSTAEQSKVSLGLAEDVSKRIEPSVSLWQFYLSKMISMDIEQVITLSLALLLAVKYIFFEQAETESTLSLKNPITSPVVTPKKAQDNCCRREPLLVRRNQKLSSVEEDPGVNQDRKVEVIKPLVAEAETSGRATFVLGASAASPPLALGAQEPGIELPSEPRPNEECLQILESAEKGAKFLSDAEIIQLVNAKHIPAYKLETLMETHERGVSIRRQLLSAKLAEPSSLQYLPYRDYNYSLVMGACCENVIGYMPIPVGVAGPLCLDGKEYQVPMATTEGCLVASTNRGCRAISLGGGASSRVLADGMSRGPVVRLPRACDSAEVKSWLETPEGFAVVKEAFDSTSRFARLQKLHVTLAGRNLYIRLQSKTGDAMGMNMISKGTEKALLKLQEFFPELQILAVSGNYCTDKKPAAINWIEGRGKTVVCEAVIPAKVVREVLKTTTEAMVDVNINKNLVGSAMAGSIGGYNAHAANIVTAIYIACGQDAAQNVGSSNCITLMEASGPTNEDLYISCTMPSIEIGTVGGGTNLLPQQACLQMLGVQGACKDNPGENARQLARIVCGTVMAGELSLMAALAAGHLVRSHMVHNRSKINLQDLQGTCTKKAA
# Procedure, shortened: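 Enzyme tested as the sodium salt of the dihydroxy carboxylate form, against solubilized, partially purified rat liver HMG-CoA reductase. Conditions follow a procedure the paper cites from earlier work.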
# Rattus norvegicus = species: Rattus norvegicus; assay: The compound was evaluated for acute inhibition of cholesterol synthesis in rat; percent change of [14C]cholesterol; assay type: functional
# Procedure, shortened: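 Rats received a single oral dose of 0.45 mg/kg. Synthesis of cholesterol from [14C]acetate was measured at a fixed time after dosing and reported as % change in [14C]cholesterol.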
# [2] = Relative potency with respect to compactin; assay type: ADME
# Canis familiaris [3] = assay: Inhibition of cholesterol synthesis in cholestyramine-primed dogs at 4 mg/kg per day dose in Dog-1; assay type: functional, Canis lupus familiaris
# Procedure, shortened: (§1)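 Male beagles were fed a low-cholesterol semisynthetic diet once daily, with 12 g cholestyramine per day in the diet. Pretreatment plasma cholesterol was established, then one dog per compound received 4 mg/kg mixed into the diet for 21 days and was then crossed over to the lovastatin control at the same dose for 2-3 weeks. Jugular blood was taken twice weekly. Plasma cholesterol was measured colorimetrically (Liebermann-Burchard) after extraction and saponification and reported as % change from the resin-treated state.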
# Canis familiaris [4] = assay: Inhibition of cholesterol synthesis in cholestyramine-primed dogs at 4 mg/kg per day dose in Dog-2; assay type: functional, Canis lupus familiaris; procedure, shortened: as §1
# Canis familiaris [5] = assay: Inhibition of cholesterol synthesis in cholestyramine-primed dogs at 4 mg/kg per day dose in Dog-3:; assay type: functional, Canis lupus familiaris; procedure, shortened: as §1
# Canis familiaris [6] = assay: Inhibition of cholesterol synthesis in cholestyramine-primed dogs at 4 mg/kg per day dose in Dog 1; assay type: functional, Canis lupus familiaris; procedure, shortened: as §1
# Canis familiaris [7] = assay: Inhibition of cholesterol synthesis in cholestyramine-primed dogs at 4 mg/kg per day dose in Dog 2; assay type: functional, Canis lupus familiaris; procedure, shortened: as §1
# Canis familiaris [8] = assay: Inhibition of cholesterol synthesis in cholestyramine-primed dogs at 4 mg/kg per day dose in Dog-3; assay type: functional, Canis lupus familiaris; procedure, shortened: as §1
smiles,measurement,setting,value
CCC(C)(C)C(=O)O[C@H]1C[C@@H](C)C(=O)[C@@H]2CC[C@H](C)[C@H](CC[C@@H]3C[C@@H](O)CC(=O)O3)C12 (some centres not stated),IC50,[1],34 nM
same,Change,Rattus norvegicus,-56%
same,Relative potency,[2],125
CC[C@H](C)C(=O)O[C@H]1C[C@@H](C)C=C2C=C[C@H](C)[C@H](CC[C@@H]3C[C@@H](O)CC(=O)O3)C21 (some centres not stated),Change,Canis familiaris [3],25%
same,Change,Canis familiaris [4],38%
same,Change,Canis familiaris [5],25%
CCC(C)(C)C(=O)O[C@H]1C[C@@H](C)[C@@H](OC(=O)N(Cc2ccccc2)Cc2ccccc2)[C@@H]2CC[C@H](C)[C@H](CC[C@@H]3C[C@@H](O)CC(=O)O3)C12 (some centres not stated),IC50,[1],16 nM
same,Change,Rattus norvegicus,-4%
same,Relative potency,[2],94
CCC(C)(C)C(=O)O[C@@H](C[C@@H](C)CO)C1[C@H](O)CC[C@H](C)[C@@H]1CC[C@@H]1C[C@@H](O)CC(=O)O1 (some centres not stated),IC50,[1],2800 nM
same,Relative potency,[2],0.5
CCC(C)(C)C(=O)O[C@H]1C[C@H](C)[C@H](O)[C@@H]2CC[C@H](C)[C@H](CC[C@@H]3C[C@@H](O)CC(=O)O3)C12 (some centres not stated),IC50,[1],269 nM
same,Relative potency,[2],11.1
CCC(C)(C)C(=O)O[C@H]1C[C@](C)(CSc2ccccc2)O[C@@H]2CC[C@H](C)[C@H](CC[C@@H]3C[C@@H](O)CC(=O)O3)C12 (some centres not stated),IC50,[1],6 nM
same,Change,Rattus norvegicus,0%
same,Relative potency,[2],280
CCC(C)(C)C(=O)O[C@H]1CC(C)(C)O[C@@H]2CC[C@H](C)[C@H](CC[C@@H]3C[C@@H](O)CC(=O)O3)C12 (some centres not stated),IC50,[1],35 nM
same,Change,Rattus norvegicus,-67%
same,Relative potency,[2],70
same,Change,Canis familiaris [6],20%
CCC(C)(C)C(=O)O[C@H]1C[C@@](C)(CSc2ccccc2)O[C@@H]2CC[C@H](C)[C@H](CC[C@@H]3C[C@@H](O)CC(=O)O3)C12 (some centres not stated),IC50,[1],6.6 nM
same,Change,Rattus norvegicus,-34%
same,Relative potency,[2],258
CCC(C)(C)C(=O)O[C@H]1C[C@@H](C)[C@@H](OCCc2ccccc2)[C@@H]2CC[C@H](C)[C@H](CC[C@@H]3C[C@@H](O)CC(=O)O3)C12 (some centres not stated),IC50,[1],6 nM
same,Change,Rattus norvegicus,-39%
same,Relative potency,[2],300
CCC(C)(C)C(=O)O[C@H]1C[C@@H](C)CC2CC[C@H](C)[C@H](CC[C@@H]3C[C@@H](O)CC(=O)O3)C21 (some centres not stated),IC50,[1],13 nM
same,Relative potency,[2],138
CCC(C)(C)C(=O)O[C@H]1C[C@@H](C)[C@@H](OP(=O)(c2ccccc2)c2ccccc2)[C@@H]2CC[C@H](C)[C@H](CC[C@@H]3C[C@@H](O)CC(=O)O3)C12 (some centres not stated),IC50,[1],6 nM
same,Change,Rattus norvegicus,-27%
same,Relative potency,[2],300
CCC(C)(C)C(=O)O[C@H]1C[C@H](C)[C@@H](O)[C@@H]2CC[C@H](C)[C@H](CC[C@@H]3C[C@@H](O)CC(=O)O3)C12 (some centres not stated),IC50,[1],48.6 nM
same,Change,Canis familiaris [7],34%
same,Change,Rattus norvegicus,-54%
same,Relative potency,[2],61
C=C(C)C[C@H](OC(=O)C(C)(C)CC)C1[C@H](O)CC[C@H](C)[C@@H]1CC[C@@H]1C[C@@H](O)CC(=O)O1 (some centres not stated),IC50,[1],1700 nM
same,Relative potency,[2],0.9
CCC(C)(C)C(=O)O[C@H]1C[C@H](C)C(=O)[C@@H]2CC[C@H](C)[C@H](CC[C@@H]3C[C@@H](O)CC(=O)O3)C12 (some centres not stated),IC50,[1],59 nM
same,Change,Rattus norvegicus,-68%
same,Relative potency,[2],63
CCC(C)(C)C(=O)O[C@H]1C[C@@H](C)[C@@H](OC(=O)NCc2ccccc2)[C@@H]2CC[C@H](C)[C@H](CC[C@@H]3C[C@@H](O)CC(=O)O3)C12 (some centres not stated),IC50,[1],5 nM
same,Change,Rattus norvegicus,-27%
same,Relative potency,[2],360
CCC(C)(C)C(=O)O[C@H]1C[C@@H](C)[C@@H](O)[C@@H]2CC[C@H](C)[C@H](CC[C@@H]3C[C@@H](O)CC(=O)O3)C12 (some centres not stated),IC50,[1],40.8 nM
same,Change,Rattus norvegicus,-37%
same,Change,Canis familiaris [8],19%
same,Relative potency,[2],73
